Source: ChEMBL document CHEMBL1139275, “Design, synthesis, and biological evaluation of biotin-labeled (-)-ternatin, a potent fat-accumulation inhibitor against 3T3-L1 adipocytes” (Bioorg Med Chem Lett, 2009)

Experiments:
[1] = Cytotoxicity against mouse 3T3L1 cells at 5.2 uM; format: cell-based; details: 3T3-L1 cells, read-out: INH
3T3-L1 [2] = assay: Cytotoxicity against mouse 3T3L1 cells; format: cell-based
3T3-L1 [3] = assay: Inhibition of fat accumulation in mouse 3T3L1 cells after 7 days; format: functional, cell-based; details: 3T3-L1, 168 h
How it was run: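 3T3-L1 cells were exposed to each sample during differentiation, while untreated controls became fully mature adipocytes. Fat accumulation was expressed relative to the controls, and IC50 was taken as the concentration giving 50% inhibition. Values are means of quadruplicate determinations.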

Row | Structure (SMILES) | cytotoxicity at 5.2 µM [1] [%] | IC50 (3T3-L1 [2]) [µM] | IC50 (3T3-L1 [3]) [µM]
1 | C#CC[C@@H]1C(=O)N[C@H]([C@H](O)C(C)C)C(=O)N[C@H]([C@@H](C)CC)C(=O)N(C)[C@@H](C)C(=O)N(C)[C@@H](CC(C)C)C(=O)N[C@@H](CC(C)C)C(=O)N(C)[C@@H](C)C(=O)N1C | 54 | > 5.2 | 0.019
2 | CC[C@H](C)[C@H]1NC(=O)[C@@H]([C@@H](C)O)NC(=O)[C@@H](C)N(C)C(=O)[C@H](C)N(C)C(=O)[C@H](CC(C)C)NC(=O)[C@H](CC(C)C)N(C)C(=O)[C@H](C)N(C)C1=O |  |  | 3.1
3 | CC[C@H](C)[C@H]1NC(=O)[C@@H](CO)NC(=O)[C@@H](C)N(C)C(=O)[C@H](C)N(C)C(=O)[C@H](CC(C)C)NC(=O)[C@H](CC(C)C)N(C)C(=O)[C@H](C)N(C)C1=O |  |  | 12
4 | CC[C@H](C)[C@H]1NC(=O)[C@@H]([C@H](O)C(C)C)NC(=O)[C@@H](Cc2cn(CCOCCOCCNC(=O)CCCC[C@@H]3SC[C@@H]4NC(=O)N[C@@H]43)nn2)N(C)C(=O)[C@H](C)N(C)C(=O)[C@H](CC(C)C)NC(=O)[C@H](CC(C)C)N(C)C(=O)[C@H](C)N(C)C1=O |  | > 86 | 46
